Source: paper PMC3191534 (Translational stroke research, 2011)
Entries after “also recorded” stand apart in the source; their conditions may differ. Where two headings read alike, the source gives them in different places. Marks after values point to notes of the source that are not given here.

Experiments:
[1] = system: Salmonella typhimurium TA989; experiment: Ames genotoxicity test, TA989; assay type: cell-based
[2] = system: Salmonella typhimurium TA100; experiment: Ames genotoxicity test, TA100; assay type: cell-based
[3] = Metabolic stability in human and animal liver microsomes, stated across species; assay type: in vitro ADME, dog, rat, mouse
[4] = microsomes
HT22 hippocampal cells = experiment: HT22 neuroprotection, IAA or oxidative glutamate toxicity assays stated together; assay type: cell-based; settings: read-out: EC50, neuroprotection, either IAA or oxidative glutamate toxicity assay
[5] = system: free radical-induced peroxidation; settings: in vitro; cited from earlier work
[6] = rat, microsomes
P-glycoprotein (PgP) = experiment: P-glycoprotein; assay type: cell-based, rat; settings: 50 μM
How it was run: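 H4IIE cells were exposed to the test compound at a single concentration (50 μM), with and without the PgP inhibitor cyclosporin A. Toxicity was measured by MTT assay and expressed as % control for each condition. The % difference was taken as the PgP interaction measure. The compound came from a DMSO stock, with a DMSO control, in a blinded contract CeeTox study.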

[7] = system: H4IIE rat hepatoma cell line; experiment: CeeTox analysis, cellular toxicity panel; assay type: cell-based
HT22 cells [8] = experiment: HT22 cell ATP content in the in vitro ischemia assay; assay type: cell-based; settings: 20 μM IAA; highest dose tested (10 μM)
[9] = dog, microsomes
[10] = rat, in vivo; cited from earlier work
HT22 hippocampal neurons = experiment: In vitro ischemia assay; assay type: cell-based
How it was run: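 HT22 cells were grown in DMEM with 10% FCS and seeded at 5×10^3 cells/well. Next day they were switched to DMEM with 7.5% DFCS and given 20 μM iodoacetic acid ± test compound for 2 h, then fresh IAA-free medium with compound for 20 h. MTT (5 μg/ml) ran 4 h at 37°C, was solubilised in 50% DMF/20% SDS pH 4.7, and A570 was read next day. Runs were done ≥3 times in triplicate; ANOVA/Bonferroni.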

[11] = human, microsomes
[12] = system: rat intraluminal suture stroke model; settings: cited from earlier work
HT22 cells [13] = experiment: Oxidative glutamate toxicity; assay type: cell-based
How it was run: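 HT22 cells (DMEM, 10% FCS) were given the test compound, then 5 mM glutamate 30 min later to deplete GSH. Cell survival was measured 24 h after glutamate. Experiments were repeated at least three times in triplicate, shown as mean ± SD, and analysed by ANOVA with Bonferroni's test (P<0.05).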

[14] = oxidative glutamate toxicity assay

Nc1ccc2cc3ccccc3cc2c1 [2-aminoanthracene, reference compound]
Mean no. of positive wells ([1]; TA989+S9, positive control): 48.00
Mean no. of positive wells ([1]; TA989−S9, positive control): 36.00
Mean no. of positive wells ([2]; TA100+S9, positive control): 48.00
Mean no. of positive wells ([2]; TA100−S9, positive control): 48.00

C[C@]12CC[C@H]3[C@@H](CCC4=CC(=O)CC[C@@]43C)[C@@H]1CC[C@@H]2O [testosterone, reference compound]
half-life ([3]; human): 10 to 32 min

Stilbazulenyl nitrone [STAZN]
Mean no. of positive wells ([1]; TA989+S9, .001963 mg/ml): 2.33
Mean no. of positive wells ([1]; TA989+S9, .003906 mg/ml): 1.33
Mean no. of positive wells ([1]; TA989+S9, .007813 mg/ml): 5.00
Mean no. of positive wells ([1]; TA989+S9, .015625 mg/ml): 3.00
Mean no. of positive wells ([1]; TA989+S9, .03125 mg/ml): 4.00
Mean no. of positive wells ([1]; TA989+S9, .0625 mg/ml): 2.33
mutagenicity (Ames test outcome) ([1]; TA989, with or without S9, up to 0.0625 mg/ml (0.106 mM)): lack of mutagenicity; also recorded: not mutagenic
Mean no. of positive wells ([1]; TA989−S9, .001963 mg/ml): 1.33
Mean no. of positive wells ([1]; TA989−S9, .003906 mg/ml): 1.33
Mean no. of positive wells ([1]; TA989−S9, .007813 mg/ml): 0.33
Mean no. of positive wells ([1]; TA989−S9, .015625 mg/ml): 0.67
Mean no. of positive wells ([1]; TA989−S9, .03125 mg/ml): 0.00
Mean no. of positive wells ([1]; TA989−S9, .0625 mg/ml): 0.67
Mean no. of positive wells ([2]; TA100+S9, .001963 mg/ml): 7.33
Mean no. of positive wells ([2]; TA100+S9, .003906 mg/ml): 6.33
Mean no. of positive wells ([2]; TA100+S9, .007813 mg/ml): 6.67
Mean no. of positive wells ([2]; TA100+S9, .015625 mg/ml): 6.33
Mean no. of positive wells ([2]; TA100+S9, .03125 mg/ml): 10.67
Mean no. of positive wells ([2]; TA100+S9, .0625 mg/ml): 8.67
mutagenicity (Ames test outcome) ([2]; TA100, with or without S9, up to 0.0625 mg/ml (0.106 mM)): lack of mutagenicity; also recorded: not mutagenic
Mean no. of positive wells ([2]; TA100−S9, .001963 mg/ml): 5.00
Mean no. of positive wells ([2]; TA100−S9, .003906 mg/ml): 3.67
Mean no. of positive wells ([2]; TA100−S9, .007813 mg/ml): 6.33
Mean no. of positive wells ([2]; TA100−S9, .015625 mg/ml): 7.33
Mean no. of positive wells ([2]; TA100−S9, .03125 mg/ml): 5.00
Mean no. of positive wells ([2]; TA100−S9, .0625 mg/ml): 5.67
Half-life t1/2 [4]: < 10 min
Half-life t1/2, calculated value in parentheses ([4]; mouse): 27 min
Percent remaining of initial compound ([4]; mouse, 10 min): 17.2%
Percent remaining of initial compound ([4]; mouse, 20 min): 19.8%
Percent remaining of initial compound ([4]; mouse, 0.5 h): 10.0%
Percent remaining of initial compound ([4]; mouse, 1 h): 13.8%
drug metabolized ([4]; mouse, 1 h): 86%
EC50 (HT22 hippocampal cells): 1 to 5 µM
potency relative to NXY-059 at inhibiting free radical-induced peroxidation [5]: 300 times
Half-life t1/2 [6]: > 60 min
Half-life t1/2, calculated value in parentheses [6]: 95 min
Percent remaining of initial compound ([6]; 10 min): 82.4%
Percent remaining of initial compound ([6]; 20 min): 76.6%
Percent remaining of initial compound ([6]; 0.5 h): 80.3%
drug metabolized ([6]; 0.5 h): 20%
Percent remaining of initial compound ([6]; 1 h): 122 ^d %
half-life [3]: 60 to 78 min
interaction with PgP transporters (P-glycoprotein (PgP)): low-level interaction
% Control (compound + CSA) (P-glycoprotein (PgP); MTT, H4IIE cells, with cyclosporin A): 83.4%
% Control (compound) (P-glycoprotein (PgP); MTT, H4IIE cells, without CSA): 100.3%
% Difference (P-glycoprotein (PgP); without vs with CSA): 16.9%
decrease in cellular ATP content ([7]; H4IIE cells, 300 μM): ~35%
ATP TC50 ([7]; H4IIE cells, 24 h): >300 µM
Cell number TC50 ([7]; H4IIE cells, 24 h): >300 µM
MTT TC50 ([7]; H4IIE cells, 24 h): >300 µM
MemTox TC50 ([7]; H4IIE cells, 24 h): >300 µM
Total GSH TC50 ([7]; H4IIE cells, 24 h): >300 µM
TC50 for all general toxicity measures ([7]; H4IIE cells, 24 h, all assays): > 300 µM
Membrane lipid peroxidation ([7]; H4IIE cells, measured as 8-isoprostane): 0
therapeutic safety window (efficacy/toxicity ratio) ([7]; in vitro, HT22 EC50 vs CeeTox toxicity): 60–150 fold
effect on IAA-induced ATP loss (HT22 cells [8]): significantly attenuate IAA-induced ATP loss
Half-life t1/2 [9]: 71 min
Percent remaining of initial compound ([9]; 10 min): 56.2%
Percent remaining of initial compound ([9]; 20 min): 65.5%
Percent remaining of initial compound ([9]; 0.5 h): 54.5%
Percent remaining of initial compound ([9]; 1 h): 47.6%
drug metabolized ([9]; 1 h): approximately 50%
circulating half-life t1/2, first phase of biexponential decline in blood levels [10]: 28 min
increase in survival (HT22 hippocampal neurons; IAA assay): 621%
maximal level of protection, of total cell survival (HT22 hippocampal neurons; IAA assay): approximately 60%
EC50 (HT22 hippocampal neurons; read-out: EC50, neuroprotection in the IAA assay, estimated, 20 μM IAA, HT22 cells): ~1 µM
Half-life t1/2 [11]: 78 min
Percent remaining of initial compound ([11]; 10 min): 57.7%
Percent remaining of initial compound ([11]; 20 min): 39.7%
Percent remaining of initial compound ([11]; 0.5 h): 46.9%
Percent remaining of initial compound ([11]; 1 h): 49.1%
drug metabolized ([11]; 1 h): approximately 50%
effect on behavior [12]: improved behavior measured up to 30 days following ischemia
effect on infarct volume [12]: reduced infarct volume in a dose- and time-dependent manner
neuroprotective doses, times lower than NXY-059 [12]: 300–600 times
concentration at which significance was first achieved (HT22 cells [13]; 5 mM glutamate, HT22 cells): 5 µM
increase in survival (HT22 cells [13]; [14]): 416%
maximal level of protection, of total cell survival (HT22 cells [13]; [14]): ~52%
